ChEMBL document CHEMBL1158389, “Highly twisted adamantyl arotinoids: synthesis, antiproliferative effects and RXR transactivation profiles” (Eur J Med Chem, 2009)
Calls of active or inactive are those of the source. The rule behind the calls is not given here.

Columns and labels:
[1] = test system: MIA PaCa-2; experiment: Antiproliferative activity against human MIAPaCa2 cells at 4 uM after 48 hrs by MTT assay; type: functional; settings: MIA PaCa-2, 48 h
Outline: (§1)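 Epithelial cancer lines came from ATCC and were seeded the day before in complete medium: PC-3, SkOV3 and A549 at 3,000/well; MiaPaCa-2 and BxPC-3 at 4,000; T-47D and MDA-MB-468 at 5,000. Medium was switched to 0.5% FBS just before exposure to 4 μM. Read-out was MTT (4 h, 37 °C), SDS/HCl solubilisation, A595 minus cell-free blank. Growth inhibition was taken versus DMSO (≤0.1% v/v) controls, ≥2 experiments in triplicate.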

[2] = test system: SK-OV-3; experiment: Antiproliferative activity against human SKOV3 cells at 4 uM after 48 hrs by MTT assay; type: functional; settings: SK-OV-3, 48 h; outline: as §1
[3] = test system: BXPC-3; experiment: Antiproliferative activity against human BxPC3 cells at 4 uM after 48 hrs by MTT assay; type: functional; settings: BXPC-3, 48 h; outline: as §1
[4] = target: T1, Retinoic acid receptor RXR-alpha (Mus musculus) (UniProt P28700); experiment: Transactivation of Gal4-LBD fused mouse RXRalpha (218 to 467) transfected in african green monkey CV1 cells assessed as luciferase activity at 2 uM after 6 hrs by Dual-light chemiluminescent assay relative to 9-cis-retinoic acid; type: cell-based; settings: CV-1
T1 sequence (whole entry): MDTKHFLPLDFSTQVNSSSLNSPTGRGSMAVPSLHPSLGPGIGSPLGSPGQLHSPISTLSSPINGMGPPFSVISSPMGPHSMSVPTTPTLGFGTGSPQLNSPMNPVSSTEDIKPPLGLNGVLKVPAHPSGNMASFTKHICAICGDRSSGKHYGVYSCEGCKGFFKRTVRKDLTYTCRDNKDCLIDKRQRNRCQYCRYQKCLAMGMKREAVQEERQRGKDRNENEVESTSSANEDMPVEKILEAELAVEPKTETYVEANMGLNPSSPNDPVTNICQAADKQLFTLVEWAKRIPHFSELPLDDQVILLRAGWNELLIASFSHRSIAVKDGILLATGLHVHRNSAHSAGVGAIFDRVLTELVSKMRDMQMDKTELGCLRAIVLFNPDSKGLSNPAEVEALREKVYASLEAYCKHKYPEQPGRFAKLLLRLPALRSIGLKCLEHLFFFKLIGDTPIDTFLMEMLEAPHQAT
Outline: (§2)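 Transfected CV-1 cells carried Gal4-LBD constructs: hRARα 156–462, hRARβ 169–448, hRARγ 178–454 or mRXRα 218–467. Transfection used 10 ng Gal4-LBD, 100 ng UAS-luciferase and 25 ng β-gal vector. After 16 h the medium was changed to 5% charcoal-treated FBS. Cells were stimulated with 2 μM analog for 6 h (RARα, RARβ, RXRα) or 20 h (RARγ). Reference agonists were 1 μM atRA (RARα) and 1 μM 9cRA (RXRα). Luciferase and β-galactosidase were read by chemiluminescence.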

[5] = target: T2, Retinoic acid receptor alpha (Homo sapiens) (UniProt P10276); experiment: Transactivation of Gal4-LBD fused human RARalpha (156 to 454) transfected in african green monkey CV1 cells assessed as luciferase activity at 2 uM after 6 hrs by Dual-light chemiluminescent assay; type: cell-based; settings: CV-1
T2 sequence (whole entry): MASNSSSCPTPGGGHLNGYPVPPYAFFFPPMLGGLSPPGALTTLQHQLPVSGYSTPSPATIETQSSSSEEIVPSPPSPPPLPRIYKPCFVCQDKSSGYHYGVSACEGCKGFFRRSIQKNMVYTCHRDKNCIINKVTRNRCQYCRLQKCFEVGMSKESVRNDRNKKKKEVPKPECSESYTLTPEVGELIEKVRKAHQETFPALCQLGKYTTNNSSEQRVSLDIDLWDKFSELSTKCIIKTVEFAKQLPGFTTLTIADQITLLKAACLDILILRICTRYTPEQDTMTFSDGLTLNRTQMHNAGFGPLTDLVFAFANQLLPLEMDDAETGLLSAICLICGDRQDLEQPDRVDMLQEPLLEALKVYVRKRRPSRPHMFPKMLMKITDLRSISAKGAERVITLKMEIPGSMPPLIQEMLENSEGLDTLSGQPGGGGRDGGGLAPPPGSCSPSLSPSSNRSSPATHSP

[6] = test system: T47D; experiment: Antiproliferative activity against human T47D cells at 4 uM after 48 hrs by MTT assay; type: functional; outline: as §1
[7] = test system: Jurkat; experiment: Induction of apoptosis in human Jurkat T cells assessed as induction of DEVDase activity at 4 uM after 4 hrs by fluorescence assay; type: functional, cell-based
Outline: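 Jurkat cells (40,000/well, 10^6 cells/mL, RPMI with 0.5% FBS) were treated for 4 h; controls got 0.1% DMSO. Lysis was in CE buffer (PIPES pH 7, NP-40, cytochalasin B, protease inhibitors) for 30 min at 4 °C. Lysates were mixed with 2x caspase buffer (HEPES pH 7.4, CHAPS, sucrose) holding 100 μM Ac-DEVD-AFC and incubated at 37 °C for 30 min. AFC was read every 2 min, ex 390/em 510 nm.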

[8] = test system: Jurkat; experiment: Antiproliferative activity against human Jurkat T cells at 62.5 nM after 48 hrs by MTT assay; type: functional, cell-based
Outline: (§3)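 Jurkat T cells were resuspended at 10^5 cells/mL in RPMI with 0.5% FBS (10,000/well) and seeded immediately before dosing at 62.5 nM–2 μM for two days. Viability was read by MTT (4 h, 37 °C), formazan dissolved in 10% SDS/10 mM HCl, A595 with cell-free background subtracted. Values are relative to DMSO controls (≤0.1% v/v); at least two experiments in triplicate.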

[9] = target: T3, Retinoic acid receptor beta (Homo sapiens) (UniProt P10826); experiment: Transactivation of Gal4-LBD fused human RARbeta (169 to 448) transfected in african green monkey CV1 cells assessed as luciferase activity at 2 uM after 6 hrs by Dual-light chemiluminescent assay; type: cell-based; settings: CV-1; outline: as §2
T3 sequence (whole entry): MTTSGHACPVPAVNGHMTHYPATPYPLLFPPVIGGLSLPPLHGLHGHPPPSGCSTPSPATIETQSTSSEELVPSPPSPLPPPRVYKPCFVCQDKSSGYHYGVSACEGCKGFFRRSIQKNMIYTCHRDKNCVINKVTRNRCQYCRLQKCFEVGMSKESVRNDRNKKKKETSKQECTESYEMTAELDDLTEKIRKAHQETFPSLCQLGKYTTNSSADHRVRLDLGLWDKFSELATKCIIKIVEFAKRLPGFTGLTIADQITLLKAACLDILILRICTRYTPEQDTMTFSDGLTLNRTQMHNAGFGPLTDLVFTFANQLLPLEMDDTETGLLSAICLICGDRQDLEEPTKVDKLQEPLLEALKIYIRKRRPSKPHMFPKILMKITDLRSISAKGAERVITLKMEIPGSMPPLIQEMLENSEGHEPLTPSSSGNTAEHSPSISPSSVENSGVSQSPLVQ

[10] = target: T1, Retinoic acid receptor RXR-alpha (Mus musculus); experiment: Transactivation of Gal4-LBD fused mouse RXRalpha (218 to 467) transfected in african green monkey CV1 cells assessed as luciferase activity at 2 uM after 6 hrs by Dual-light chemiluminescent assay relative to LGD1069; type: cell-based; settings: CV-1
[11] = test system: Jurkat; experiment: Antiproliferative activity against human Jurkat T cells at 2 uM after 48 hrs by MTT assay; type: functional, cell-based; outline: as §3

| Activity [4] [%] | Activity [5] | Activity [9] | Activity [10] [%] | Compound | inhibition at 4 µM [1] [%] | inhibition at 4 µM [2] [%] | inhibition at 4 µM [3] [%] | inhibition at 4 µM [6] [%] | Activity [7] | Activity [8] | Activity [11] |
| --- | --- | --- | --- | --- | --- | --- | --- | --- | --- | --- | --- |
| 45 | inactive | inactive | 45 | COCCOCOc1cc(C)c(-c2ccc3cc(C(=O)O)ccc3c2Cl)cc1C12CC3CC(CC(C3)C1)C2 | 63.7 | 71.2 | 70.2 | 46.1 | Active | inactive | – |
| – | inactive | inactive | – | COCCOCOc1cc(C)c(-c2ccc(CC(=O)O)cc2Cl)cc1C12CC3CC(CC(C3)C1)C2 | 6.3 | 19.1 | 14 | 27.6 | – | – | Active |
